From ChEMBL document CHEMBL4024804 (J Med Chem, 2018)
Active and inactive are the calls of the source. No cut-off for these calls is given here.

Columns and labels:
[1] = system: M14; experiment: Cytotoxicity against human M14 cells after 72 hrs by MTS assay; format: functional, cell-based; details: M14, 72 h
Outline: (§1)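 Melanoma cells grown in DMEM with 10% FBS and seeded at 1800–3500 cells per well, then incubated overnight. Cells treated for 72 h with 10 concentrations from 0.03 nM to 1 μM, with DMSO vehicle, in four replicates. MTS added for at least 1 h at 37 °C and absorbance read at 490 nm. IC50 obtained by nonlinear regression.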

[2] = system: A-375; experiment: Cytotoxicity against human A375 cells after 72 hrs by MTS assay; format: functional, cell-based; details: A-375, 72 h; outline: as §1
[3] = system: RPMI-7951; experiment: Cytotoxicity against human RPMI7951 cells after 72 hrs by MTS assay; format: functional, cell-based; details: RPMI-7951, 72 h; outline: as §1
[4] = species on record: Homo sapiens; experiment: Inhibition of tubulin polymerization in human WM164 cells assessed as fragmentation of microtubules at 100 nM after 18 hrs using DAPI by immunofluorescence-based confocal microscopic method; format: cell-based
Outline: (§2)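 WM164 cells on glass coverslips (125 000 cells/well), incubated overnight, treated 18 h with 100 nM compound or DMSO vehicle. Stained with anti-α-tubulin and Alexa Fluor 647 anti-mouse IgG, mounted in DAPI-containing medium, and imaged by confocal microscopy.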

[5] = system: PC-3; experiment: Cytotoxicity against human PC3 cells after 72 hrs by MTS assay; format: functional, cell-based; details: PC-3, 72 h
Outline: (§3)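 Cells treated 72 h at 10 concentrations, 0.03 nM–1 μM, n = 4. MTS read at 490 nm; IC50 by nonlinear regression. RI = resistant IC50 / parental IC50.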

[6] = Acute toxicity in nude mouse administered as qd for 5 days; details: in vivo
Outline: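 Nude mice, 6–8 weeks old; compound formulated in PEG300 and given as five continuous daily administrations, then monitored for acute toxicity. A single-dose acute MTD was estimated first.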

[7] = system: A-375; experiment: Antimigratory activity in human A375 cells assessed as wound closure at 25 nM after 22 hrs (reference value: 60.7 +/- […]); format: functional
[8] = Resistance index, ratio of IC50 for human PC3-TxR cells to IC50 for human PC3 cells; format: functional
Outline: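 Cells were treated 72 h with 10 concentrations from 0.03 nM to 1 μM, four replicates, A490 read. IC50 by nonlinear regression. RI = IC50 resistant / IC50 parental.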

[9] = system: A-375; experiment: Antitumor activity against human A375 cells xenografted in nude mouse assessed as tumor growth inhibition at 30 mg/kg, ip administered every other day for 2 weeks relative to control; format: functional; details: A-375, ip, 336 h, read-out: TGI
Outline: (§4)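 Nude mice 6–8 weeks old; 2 × 10^6 A375 cells in FBS-free medium with Matrigel injected sc into dorsal flank. At about 100 mm3 mice were randomized, n = 8. Drug in 2:1 PEG300/PBS given ip every other day. Volume measured by caliper three times weekly (a × b2 × 0.5).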

[10] = system: A-375; experiment: Induction of morphological changes in human A375 cells xenografted in nude mouse assessed as less microvessel density at 15 mg/kg, ip administered every other day for 2 weeks by immunohistochemical analysis; format: functional, organism-based
[11] = system: Liver; experiment: Half life in human liver microsomes by UPLC-MS analysis; format: ADME, microsome
Outline: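 Compound at 10 mM in DMSO diluted into human liver microsomes (0.6381 mg/mL protein) in 0.1 M potassium phosphate pH 7.4 with EDTA. NADPH regenerating system added, incubated at 37 °C for 0–4 h in triplicate. Quenched with cold acetonitrile containing warfarin as internal standard, analysed by UPLC–MS SIR. ke from log-linear regression; t1/2 = ln 2/ke.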

[12] = system: RPMI-7951; experiment: Antimigratory activity in human RPMI7951 cells after 18 hrs by wound healing assay; format: functional, cell-based
Outline: (§5)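 A375 and RPMI7951 monolayers seeded overnight (200 000 cells/well, triplicate), scratched with a pipet tip, washed, then given medium with 5 or 25 nM compound; untreated control wells. Imaged at 0 h and at 18 h (RPMI7951) or 22 h (A375); wound channel area measured and percent closure calculated. Dunnett's test versus control.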

[13] = Cytotoxicity against human DU145-TxR cells after 72 hrs by MTS assay; format: functional, cell-based; outline: as §3
[14] = system: A-375; experiment: Antitumor activity against human A375 cells xenografted in nude mouse assessed as decrease in tumor weight at 30 mg/kg, ip administered every other day for 2 weeks; format: functional, organism-based; details: 30 mg/kg
Outline: (§6)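 Nude mice (6–8 weeks) injected subcutaneously in dorsal flank with 2 × 10^6 A375 cells in Matrigel. At ~100 mm3, randomized (n = 8). Compound given ip every other day in 2:1 PEG300/PBS; vehicle equal parts PEG300/PBS. Tumors weighed at sacrifice; mean ± SEM, ANOVA with Dunnett's test versus vehicle.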

[15] = system: A-375; experiment: Induction of apoptosis in human A375 cells xenografted in nude mouse assessed as increase in cleaved caspase-3 levels at 30 mg/kg, ip administered every other day for 2 weeks by immunohistochemical analysis; format: functional, organism-based
Outline: (§7)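 Formalin-fixed, paraffin-embedded A375 xenograft tumors from mice dosed ip every other day (2:1 PEG300/PBS). Serial sections immunostained with rabbit anti-cleaved caspase 3 antibody by the ABC-DAB method.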

[16] = system: A-375; experiment: Induction of apoptosis in human A375 cells xenografted in nude mouse assessed as increase in cleaved caspase-3 levels at 15 mg/kg, ip administered every other day for 2 weeks by immunohistochemical analysis; format: functional, organism-based; outline: as §7
[17] = system: A-375; experiment: Induction of morphological changes in human A375 cells xenografted in nude mouse assessed as less microvessel density at 30 mg/kg, ip administered every other day for 2 weeks by immunohistochemical analysis; format: functional, organism-based
[18] = Cytotoxicity against human PC3-TxR cells after 72 hrs by MTS assay; format: functional, cell-based; outline: as §3
[19] = system: A-375; experiment: Antimigratory activity in human A375 cells after 22 hrs by wound healing assay; format: functional, cell-based; outline: as §5
[20] = system: DU-145; experiment: Cytotoxicity against human DU145 cells after 72 hrs by MTS assay; format: functional, cell-based; details: DU-145, 72 h; outline: as §3
[21] = species on record: Homo sapiens; experiment: Inhibition of tubulin polymerization in human WM164 cells assessed as increase in cytoplasmic soluble tubulin levels at 100 nM after 18 hrs using DAPI by immunofluorescence-based confocal microscopic method; format: cell-based; outline: as §2
[22] = system: Tubulin (Sus scrofa); experiment: Inhibition of tubulin (porcine brain) polymerization measured every min for 50 mins
[23] = system: RPMI-7951; experiment: Antimigratory activity in human RPMI7951 cells assessed as wound closure at 5 nM after 18 hrs (reference value: 71.8 +/- 1.8%); format: functional
[24] = system: A-375; experiment: Antitumor activity against human A375 cells xenografted in nude mouse assessed as decrease in tumor weight at 15 mg/kg, ip administered every other day for 2 weeks; format: functional, organism-based; outline: as §6
[25] = system: A-375; experiment: Antimigratory activity in human A375 cells assessed as wound closure at 5 nM after 22 hrs (reference value: 60.7 +/- […]); format: functional
[26] = system: A-375; experiment: Antitumor activity against human A375 cells xenografted in nude mouse assessed as tumor growth inhibition at 15 mg/kg, ip administered every other day for 2 weeks relative to control; format: functional; details: A-375, ip, 336 h, read-out: TGI; outline: as §4
[27] = system: RPMI-7951; experiment: Antimigratory activity in human RPMI7951 cells assessed as wound closure at 25 nM after 18 hrs (reference value: 71.8 +/- 1.8%); format: functional
[28] = Antitumor activity against human PC3-TxR cells xenografted in nude mouse assessed as tumor growth inhibition at 30 mg/kg, ip administered every other day for 3 weeks; format: functional; details: 504 h, read-out: TGI
Outline: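 Nude mice 6–8 weeks old; 2.5 × 10^6 PC-3/TxR cells with Matrigel injected sc into dorsal flank. […] At about 100 mm3 mice were randomized, n = 7. Drug in 2:1 PEG300/PBS given ip every other day. Caliper volume a × b2 × 0.5. TGI computed from start and end mean volumes relative to the vehicle group.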

[29] = Resistance index, ratio of IC50 for human DU145-TxR cells to IC50 for human DU145 cells; format: functional; outline: as §3
[30] = species on record: Homo sapiens; experiment: Inhibition of tubulin polymerization in human WM164 cells assessed as decrease in polymeric tubulin filaments at 100 nM after 18 hrs using DAPI by immunofluorescence-based confocal microscopic method; format: cell-based; outline: as §2

CN(c1ccc2c(c1)OCO2)c1nc(Cl)nc2ncccc12
IC50 [1]: 0.164 µM | IC50 [2]: 0.162 µM | IC50 [3]: 0.179 µM

COc1ccc2c(n1)CCCN2c1nc(Cl)nc2ncccc12
IC50 [1]: > 1 µM | IC50 [2]: > 1 µM | IC50 [3]: > 1 µM

COc1ccc(N(C)c2nc(Cl)nc3ncccc23)cc1OC
IC50 [1]: 0.0395 µM | IC50 [2]: 0.039 µM | IC50 [3]: 0.0475 µM

COc1ccc2c(c1)CCCN2c1nc(Cl)nc2ncccc12
inhibition [4]: Active | IC50 [1]: 0.0055 µM | IC50 [5]: 0.0127 µM | MTD at 120 h [6]: 50 mg/kg | Activity [7]: 16.9% | IC50 [2]: 0.0056 µM | Ratio IC50 [8]: 0.7 | inhibition in vivo at 30 mg/kg [9]: 72.3% | Activity [10]: Active | t1/2 [11]: 1.4 h | Activity [12]: Dose-dependent effect | IC50 [13]: 0.0199 µM | Activity [14]: Active | Activity [15]: Active | Activity [16]: Active | Activity [17]: Active | IC50 [18]: 0.0087 µM | Activity [19]: Dose-dependent effect | IC50 [20]: 0.0183 µM | inhibition [21]: Active | inhibition [22]: Dose-dependent effect | Activity [23]: 46.4% | Activity [24]: Active | Activity [25]: 36.4% | inhibition in vivo at 15 mg/kg [26]: 57.1% | Activity [27]: 25.5% | inhibition in vivo at 30 mg/kg [28]: 55.6% | Ratio IC50 [29]: 1.1 | IC50 [3]: 0.0082 µM | inhibition [30]: Active

COc1cc(N(C)c2nc(Cl)nc3ncccc23)cc(OC)c1OC
IC50 [1]: > 1 µM | IC50 [2]: > 1 µM | IC50 [3]: > 1 µM

COc1ccc2c(c1)CCCN2c1nc(Cl)nc2ncn(C)c12
IC50 [1]: 0.0412 µM | IC50 [2]: 0.0396 µM | IC50 [3]: 0.0589 µM

COc1ccc2c(c1)C(O)CCN2c1nc(Cl)nc2ncccc12 (centres undefined)
IC50 [1]: 0.0526 µM | IC50 [2]: 0.0361 µM | IC50 [3]: 0.0419 µM

COc1ccc2c(c1)CCCN2c1nc(C)nc2[nH]ncc12
IC50 [1]: > 1 µM | IC50 [2]: > 1 µM | IC50 [3]: > 1 µM

COc1ccc2c(c1)CCCN2c1nc(Cl)nc2cccnc12
IC50 [1]: 0.0042 µM | IC50 [2]: 0.004 µM | IC50 [3]: 0.0044 µM
